ChEMBL document CHEMBL1149812, “Synthesis of N-aryl-5-amino-4-cyanopyrazole derivatives as potent xanthine oxidase inhibitors” (Eur J Med Chem, 2008)

Key:
[1] = test system: SF-268; test: Growth inhibition of human SF268 cells after 48 hrs; assay type: functional; conditions: SF-268, 48 h
Outline: (§1)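 SRB protein-stain assay following the NCI screening protocol. Cells kept adherent in RPMI-1640 with 5% heat-inactivated FBS, 2 mM glutamine and 50 µg/mL gentamicin at 37 °C under 5% CO2. Seeded at 7.5 × 10^4 cells/mL (NCI-H460) or 1.5 × 10^5 cells/mL (MCF-7, SF-268). Exposed 48 h to five concentrations, top 150 µM, DMSO ≤0.25%. […] Mean ± SEM of 1–6 experiments in duplicate.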

[2] = test system: MCF7; test: Growth inhibition of human MCF7 cells after 48 hrs; assay type: functional; conditions: MCF7, 48 h; outline: as §1
[3] = target: T1, Xanthine dehydrogenase/oxidase (Homo sapiens, UniProt P47989); test: Inhibition of xanthine oxidase
Outline: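 Enzyme preincubated 15 min at room temperature: xanthine oxidase 0.066 U/mL in 50 mM potassium dihydrogen phosphate pH 7.4 with compound in DMSO (1% final). Started with 100 µM xanthine plus 1 mM EDTA. Mean ± SEM of 3 experiments, each in triplicate.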

[4] = target: T1, Xanthine dehydrogenase/oxidase; test: Activity of xanthine oxidase assessed as change in absorbance per min at 0.025 uM in presence of xanthine
Outline: (§2)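 Kinetic runs: xanthine oxidase (0.066 U/mL) in 50 mM potassium dihydrogen phosphate pH 7.4 preincubated 15 min at room temperature with inhibitor in DMSO (1% final). Started with xanthine at 100, 75, 50 or 25 µM plus 1 mM EDTA. Uric acid formation read at 295 nm over 2 min as ΔA/min. Vmax and Km taken from Lineweaver–Burk plots.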

[5] = target: T1, Xanthine dehydrogenase/oxidase; test: Activity of xanthine oxidase assessed as change in absorbance per min at 0.1 uM in presence of xanthine; outline: as §2
[6] = test system: NCI-H460; test: Growth inhibition of human NCI-H460 cells after 48 hrs; assay type: functional; conditions: NCI-H460, 48 h; outline: as §1
[7] = target: T1, Xanthine dehydrogenase/oxidase; test: Activity of xanthine oxidase assessed as change in absorbance per min at 40 uM in presence of xanthine; outline: as §2
[8] = target: T1, Xanthine dehydrogenase/oxidase; test: Activity of xanthine oxidase assessed as change in absorbance per min at 10 uM in presence of xanthine; outline: as §2
[9] = target: T1, Xanthine dehydrogenase/oxidase; test: Inhibition of xanthine oxidase at 100 uM

T1 sequence (P47989 whole entry): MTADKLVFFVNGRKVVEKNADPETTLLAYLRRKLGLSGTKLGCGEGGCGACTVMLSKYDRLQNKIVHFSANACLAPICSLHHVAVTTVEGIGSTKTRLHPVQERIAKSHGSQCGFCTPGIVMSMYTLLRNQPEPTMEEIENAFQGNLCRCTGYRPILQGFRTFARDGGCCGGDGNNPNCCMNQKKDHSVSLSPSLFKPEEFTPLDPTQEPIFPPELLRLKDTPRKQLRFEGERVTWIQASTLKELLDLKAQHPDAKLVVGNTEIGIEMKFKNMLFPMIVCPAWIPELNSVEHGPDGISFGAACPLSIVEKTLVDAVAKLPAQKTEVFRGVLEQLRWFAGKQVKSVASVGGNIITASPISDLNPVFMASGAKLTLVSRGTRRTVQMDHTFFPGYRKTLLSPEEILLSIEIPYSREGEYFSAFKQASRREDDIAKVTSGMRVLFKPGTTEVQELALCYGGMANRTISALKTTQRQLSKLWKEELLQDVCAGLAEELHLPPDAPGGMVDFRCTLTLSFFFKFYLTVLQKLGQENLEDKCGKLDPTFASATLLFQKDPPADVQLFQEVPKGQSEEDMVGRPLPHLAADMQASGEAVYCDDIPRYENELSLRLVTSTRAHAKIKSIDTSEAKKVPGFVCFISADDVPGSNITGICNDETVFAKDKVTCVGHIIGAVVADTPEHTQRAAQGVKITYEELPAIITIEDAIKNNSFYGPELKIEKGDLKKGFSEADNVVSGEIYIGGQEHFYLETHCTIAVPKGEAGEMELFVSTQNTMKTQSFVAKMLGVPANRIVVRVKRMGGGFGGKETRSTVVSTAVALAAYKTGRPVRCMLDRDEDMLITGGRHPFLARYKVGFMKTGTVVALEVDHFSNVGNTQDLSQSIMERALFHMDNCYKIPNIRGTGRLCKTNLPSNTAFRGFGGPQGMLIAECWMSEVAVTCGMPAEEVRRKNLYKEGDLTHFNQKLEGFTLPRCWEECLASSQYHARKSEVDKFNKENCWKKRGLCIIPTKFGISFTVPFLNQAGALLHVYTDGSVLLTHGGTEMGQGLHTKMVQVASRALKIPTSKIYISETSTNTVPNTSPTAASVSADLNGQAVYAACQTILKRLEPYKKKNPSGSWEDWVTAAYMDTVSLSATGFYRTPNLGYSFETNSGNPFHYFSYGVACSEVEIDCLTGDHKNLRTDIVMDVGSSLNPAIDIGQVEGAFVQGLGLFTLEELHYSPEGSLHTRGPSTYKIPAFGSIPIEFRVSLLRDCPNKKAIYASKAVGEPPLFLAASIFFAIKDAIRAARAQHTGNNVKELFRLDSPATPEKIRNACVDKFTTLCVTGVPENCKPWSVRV

GI50 [2] [µM]	IC50 [3] [µM]	GI50 [6] [µM]	SMILES	GI50 [1] [µM]	other results
> 150	0.08	> 150	COC(=O)CNC(=O)c1ccc(-n2ncc3c(N)ncnc32)cc1	> 150	deltaA [4]: 0.16; deltaA [5]: 0.13
> 150	> 100	> 150	COc1ccc(-n2ncc(C#N)c2N)cc1	> 150	–
> 150	37.9	> 150	COC(=O)CNC(=O)c1ccc(-n2ncc(C#N)c2N)cc1	> 150	deltaA [7]: 0.09; deltaA [8]: 0.23
–	36.1	–	N#Cc1cnn(-c2ccc(C(=O)O)cc2)c1N	–	deltaA [7]: 0.08; deltaA [8]: 0.12
> 150	19.6	> 150	COc1ccc(-n2ncc3c(N)ncnc32)cc1	> 150	–
–	0.4	–	N#Cc1ccc(-n2ncc3c(N)ncnc32)cc1	–	–
–	81	–	Nc1ncnc2c1cnn2-c1ccc(C(=O)O)cc1	–	–
–	0.18	–	Nc1ncnc2c1cnn2-c1ccc(C(F)(F)F)cc1	–	–
–	17.4	–	Cc1ccc(-n2ncc3c(N)ncnc32)cc1	–	–
> 150	18.4	> 150	CC(=O)OC[C@H]1O[C@@H](Nc2ncnc3c2cnn3-c2ccc(C(=O)O)cc2)[C@H](OC(C)=O)[C@@H](OC(C)=O)[C@@H]1OC(C)=O	> 150	–
–	2.2	–	Nc1ncnc2c1cnn2-c1ccc([N+](=O)[O-])cc1	–	–

The next lines start with the compound.

SMILES	GI50 [2] [µM]	IC50 [3] [µM]	GI50 [6] [µM]	GI50 [1] [µM]	other results
N#Cc1cnn(-c2ccc(Cl)cc2)c1N	> 150	> 100	> 150	> 150	–
N#Cc1ccc(-n2ncc(C#N)c2N)cc1	> 150	> 100	> 150	> 150	–
COc1cccc2c1C(=O)c1c(O)c3c(c(O)c1C2=O)C[C@@](O)(C(=O)CO)C[C@@H]3O[C@H]1C[C@H](N)[C@H](O)[C@H](C)O1 [DOXORUBICIN]	0.0428	–	0.094	0.093	–
N#Cc1cnn(-c2ccc(C(F)(F)F)cc2)c1N	> 150	> 100	> 150	> 150	–
CC(=O)OC[C@H]1O[C@@H](Nc2c(C#N)cnn2-c2ccc(C(=O)O)cc2)[C@H](OC(C)=O)[C@@H](OC(C)=O)[C@@H]1OC(C)=O	–	> 100	–	–	–
N#Cc1cnn(-c2ccc([N+](=O)[O-])cc2)c1N	64	> 100	128	135	–
Oc1ncnc2[nH]ncc12 [ALLOPURINOL]	–	–	–	–	inhibition at 100 µM [9]: 96.3%
Cc1ccc(-n2ncc(C#N)c2N)cc1	> 150	> 100	> 150	> 150	–
